Experimental data published in paper PMC4136418 (Drug development and industrial pharmacy, 2013).
Values after ≈ are worked out from the molar mass of the structure shown.

What was measured:
HIV-1 [1] = type: cell-based; settings: 16 h pretreatment, drug removed before HIV exposure
[2] = Transport across Caco-2 cell monolayers; type: in vitro ADME, human; settings: human; for Papp A→B at 2 h, 25 μg/ml: Caco-2, Papp (a–b)
Method in brief: (§1)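 Caco-2 cells (passages 27–32) are grown on 4.2 cm2 polycarbonate inserts and used on days 21–24 if TEER exceeds 600 Ωcm2. HBSS is buffered with […] (pH 5.5, 6.5) or HEPES (pH 7.4); monolayers are preincubated 20 min. The pH study uses 25 μg/ml apical, basolateral pH 7.4. Bidirectional runs use 2.5–250 μg/ml at pH 7.4. Incubation is 2 h at 37 °C with sampling to 120 min; HPLC gives Papp = (dQ/dt)/(A×C0); n = 3.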

Caco-2 cell monolayers = assay: Transport across Caco-2 cell monolayers; type: in vitro ADME, human
Method in brief: as §1

HIV-1 [3] = type: cell-based; settings: for Anti-HIV activity: drug present at constant levels throughout the HIV infection process, 48 h
[4] = In vitro cytotoxicity, MTT assay, CaSki cells; type: cell-based; settings: human
Method in brief: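 Cells are grown at 37 °C in 5% CO2 with 10% FBS and penicillin-streptomycin: A 431 in DMEM, CaSki in RPMI 1640. They are seeded at 1 × 10^4/well, grown 24 h, then exposed to 1 ng/ml–50 μg/ml compound for 24, 48 or 72 h. Fresh medium plus MTT (5 mg/ml solution) follows for 4 h. Formazan is dissolved in DMSO and read at 595 nm; n = 8.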

Stability study = type: physicochemical; settings: all test conditions: pH 3.0–9.0, 25, 40 or 65 °C, light, 0.02% hydrogen peroxide; up to 21 days
[5] = Human ectocervical tissue permeability study; type: in vitro ADME
[6] = Solubility in buffers, Vaginal Fluid Simulant and organic solvents; type: physicochemical
HIV = settings: cited from earlier work
Dynamic vapor sorption = type: physicochemical; settings: 25°C/80% RH
Method in brief: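 Test compound powder (about 7 mg) is dried at 0% RH for at least 2 h at 40 °C. Sorption then runs isothermally at 25 °C, with RH stepped from 0 to 90% and back to 0%.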

## C#C[C@]1(CO)O[C@@H](n2cnc3c(N)nc(F)nc32)C[C@@H]1O [EFdA, 4′-Ethynyl-2-fluoro-2′-deoxyadenosine]
HIV-1 [1]
  Protective or memory effect: retained anti-HIV protection similar to that seen when EFdA was present throughout the infection
[2]; Caco-2
  Papp at 2 h: < 1 ×10⁻⁶ cm/s
  efflux ratio at 2 h, 25 μg/ml: 8.01
  efflux ratio at 2 h, 250 μg/ml: 2.74
[2]; apical pH 5.5, basolateral pH 7.4
  Papp A→B at 2 h, 25 μg/ml: 0.367 ×10⁻⁶ cm/s
[2]; apical pH 6.5, basolateral pH 7.4
  Papp A→B at 2 h, 25 μg/ml: 0.436 ×10⁻⁶ cm/s
[2]; Caco-2, pH 7.4, Papp (a–b), 250 μg/ml, pH 7.4 both sides
  Papp A→B at 2 h, 250 μg/ml: 0.595 ×10⁻⁶ cm/s
Caco-2 cell monolayers; 2.5 μg/ml, pH 7.4, HPLC LOD 0.05 μg/ml
  Absorptive transport (a–b), drug in receptor compartment: no EFdA was detected
Caco-2 cell monolayers; high concentration group (250 μg/ml)
  Papp (b-a), fold lower than low and medium concentration treatments: about 2 fold
HIV-1 [3]; cell-based studies
  Selectivity index (CC50/EC50): greater than 1 × 10^3
HIV-1 [3]
  Anti-HIV activity: highly potent inhibitors
HIV-1 [3]; drug present throughout infection
  Potency relative to UC781: about two-fold more potent than UC781
[4]
  CC50 at 48 h: 47.8 ± 12.4 µg/mL (≈ 0.163 mM)
  CC50 at 72 h: 41.1 ± 8.78 µg/mL (≈ 0.14 mM)
Stability study
  Drug remaining: > 95%
[5]; female, human, pH 7.4
  Papp at 6 h, 500 μg/ml: 0.834 ×10⁻⁶ cm/s
[5]; human ectocervical tissues pre- and post-treatment
  Tissue morphology after exposure: lack of any significant morphological changes
[6]; PBS, pH 6
  solubility at 120 h: 799 ± 8.7 µg/mL (≈ 2.73 mM)
[6]; Vaginal Fluid Simulant, pH 4.2
  solubility: 887 µg/mL (≈ 3.03 mM)
[6]; acid phthalate buffer, pH 3
  solubility at 120 h: 1510 ± 68.4 µg/mL (≈ 5.14 mM)
[6]; acid phthalate buffer, pH 4
  solubility at 120 h: 1360 ± 48.3 µg/mL (≈ 4.63 mM)
[6]; acid phthalate buffer, pH 4, aqueous buffer, thermodynamic from solid
  solubility at 120 h: 1620 ± 55.9 µg/mL (≈ 5.53 mM)
[6]; from pH 6–9
  Change in solubility: no obvious change in solubility
[6]; pH 7.0 and 9.0
  Change in solubility with increase in ionic strength: statistically significant decrease
HIV
  EC50: ~0.07 nM
Dynamic vapor sorption
  Moisture absorbed: approximately 10 % w/w

## CC(C)=CCOc1cc(NC(=S)c2ccoc2C)ccc1Cl [UC781, reference compound]
HIV-1 [1]
  Protective or memory effect: substantial diminution of anti-HIV protection
HIV-1 [3]
  Anti-HIV activity: highly potent inhibitors
